Active and inactive are the calls of the source.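 Rule for the calls: active = compounds blocking phage killing of the bacteria by at least 50% at some tested dose; inactive = the rest.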
How the values were obtained:
[1] = protection from K1F lysis, OD600 growth read-out – E. coli UTI89, K1F phage, C7 control, bacterial capsule biogenesis inhibitors, confirmation (AID 504358); settings: E. coli UTI89 K1F phage lysis inhibition, OD600; for SI: measured here: selectivity index CC50/IC50, stronger effect = higher value
In short: (§1)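 Material: E. coli UTI89 K1 cells with K1F phage; reagent: K1F phage, added after compound pre-exposure; incubation: 1.25 h compound, then 3 h phage, 37 °C; detection: absorbance at 600 nm, before infection and 3 h after; control set: phage-resistant kpsM mutant, wells with and without phage; replicates: quadruplicate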

[2] = tested on: E. coli UTI89 K1F phage lysis inhibition, OD600; assay: as above; settings: for CC50: measured here: cytotoxicity
In short: as §1

SMILES | SI [1] | IC50 [2] [µM] | CC50 [2] [µM] | outcome [1]
CC1(C(=O)O)CCC(C(=O)Nc2ccc3ccccc3c2)C1(C)C (stereo unspecified) | > 1.4 | 69.8 | > 100 | 
CCOc1ccc(-c2cc(NC(=O)c3c(F)cccc3F)c(C(=O)O)s2)cc1 | 10.8 | 6.2 | 66.7 | 
O=C(O)c1cc(-c2cccc(Cl)c2)nc2cc3ccccc3cc12 |  |  |  | inactive
O=C(Nc1ccncc1)c1ccc2ncsc2c1 | > 33 | 3 | > 100 | 
CC1=NN2C(=N)/C(=C\c3ccc(SCc4ccco4)o3)C(=O)N=C2S1 | 4.4 | 22.6 | > 100 | 
C=CCOc1ccc(C2c3c(oc4ccccc4c3=O)C(=O)N2CCCN2CCOCC2)cc1 (stereo unspecified) |  |  | > 100 | inactive
O=C(NCc1cc([N+](=O)[O-])ccc1O)c1cccnc1Sc1ccccc1Cl | > 3.8 | 26.1 | > 100 | 
COc1ccc2nc(NC(=O)c3ccc(Br)s3)sc2c1 | > 9.4 | 10.6 | > 100 | 
O=C(NCc1cc([N+](=O)[O-])ccc1O)c1cccnc1Sc1ccccc1 |  |  | > 100 | 
COc1ccc(OC)c(-c2cc(C(=O)O)c3cc4ccccc4cc3n2)c1 |  |  |  | inactive
Cc1cc(C)c2c(=O)c(-c3cc(C(=O)O)c4cc5ccccc5cc4n3)coc2c1 |  |  |  | inactive
O=C(ONc1ccc(N=NC(=O)c2ccccc2O)cc1)c1ccccc1 | 13.7 | 3.3 | 45.1 | 
O=C(COc1ccc(Cl)cc1Cl)Nc1ccc(C(=O)Nc2ccccc2C(=O)O)cc1 |  |  | 45.3 | 
Cc1ccc(C2c3c(oc4cc(C)c(C)cc4c3=O)C(=O)N2CCCN2CCOCC2)cc1 (stereo unspecified) |  |  | 44.4 | inactive
O=C(O)c1cc(-c2c[nH]c3ccccc23)nc2cc3ccccc3cc12 |  |  |  | inactive

— PubChem BioAssay AID504358 (Southern Research Specialized Biocontainment Screening …, 2011)
